Results pooled from the literature.
Each line is one published result; the experiments were not run side by side.
MTNR1B: Melatonin receptor type 1B (MTNR1B, Homo sapiens, UniProt P49286)

Structure (SMILES)	target	assay	conditions	measurement	value
CC(=O)c1cc([N+](=O)[O-])c(Sc2cccc(Cl)c2Cl)s1	Cathepsin D (CTSD, Homo sapiens, UniProt P07339)	enzyme activity, inhibitor	–	EC50	> 50000 nM
COc1cc(I)c2[nH]cc(CCNC(C)=O)c2c1	MTNR1B	β-arrestin recruitment, agonist	–	EC50	60.3 nM
Nc1nc(NCc2ccc(Oc3ccccc3)cc2)nc(-c2c(F)cccc2CO)n1	MTNR1B	cell-free assay, radioligand	–	Ki	1100 nM
COc1ccc(Br)c(CNc2cccnc2)c1	MTNR1B	cell-free assay	–	Ki	6.92 nM
Cc1cc(Nc2cc3ncccc3c(N[C@@H]3C[C@H]4CC[C@@H](C3)N4CCC#N)n2)n[nH]1	Death-associated protein kinase 1 (DAPK1, Homo sapiens, UniProt P53355)	binding, competition with immobilised ligand	–	Kd	96 nM
C=C1CC[C@@H]2[C@](C)(CO)[C@H](O)CC[C@@]2(C)[C@@H]1C/C=C1/C(=O)OC[C@H]1O	UDP-glucuronosyltransferase 2B7 (UGT2B7, Homo sapiens, UniProt P16662)	enzyme activity, inhibitor	pH 7.4	Ki	5700 nM
O=C(O)CC[C@@H](O)C(=O)O	Protein phosphatase 3 catalytic subunit alpha (PPP3CA, Homo sapiens, UniProt Q08209)	binding, SPR	–	Kd	~67000 nM
O=C(NCCc1cccc2ccccc12)C1CCC1	MTNR1B	ligand displacement, radioligand	cell membranes	Ki	~100 nM
COc1ccc2c(c1)C(=O)C1(CCc3ccccc31)O2 (centres unmarked)	Peptidyl-prolyl cis-trans isomerase NIMA-interacting 1 (PIN1, Homo sapiens, UniProt Q13526)	enzyme activity, inhibitor	–	Ki	77000 nM
CC(C)c1ccc(CNc2cccc(-c3nnc[nH]3)c2)cc1	MTNR1B	cell-free assay	–	Ki	3720 nM
COc1ccc2[nH]cc(CCNC(C)=O)c2c1I	MTNR1B	cAMP, agonist, TR-FRET	–	EC50	229 nM
Cc1cc2nc3c(=O)[nH]c(=O)nc-3n(C[C@H](O)[C@H](O)[C@H](O)COP(=O)(O)OP(=O)(O)OC[C@H]3O[C@@H](n4cnc5c(N)ncnc54)[C@H](O)[C@@H]3O)c2cc1C	Protein PRRC2C (Homo sapiens, UniProt Q9Y520)	binding	lysate	Kd	23700 nM
CC(=O)NCCc1c(Cc2ccccc2)[nH]c2ccccc12	MTNR1B	cAMP, antagonist, TR-FRET	–	Kb	~100 nM
CCCCN1CCC(COC(=O)c2ccc(N)c(OCF)c2)CC1	5-hydroxytryptamine receptor 1B (HTR1B, Homo sapiens, UniProt P28222)	cell-free assay, radioligand	–	Ki	> 10000 nM
